Source: PubChem BioAssay
Most compounds without a hit are left out; they make up all but 5.6% or so of the library.
NR3A LBD binder: modulates the human NR3A ligand-binding domain; NR3A LBD differential scanning fluorimetry, Tm shift; 0% = protein alone, 100% = glycine-bound protein; 340,000 tested, 2.5% active; Tm shift relative to glycine control, % at 25 µM;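 active = melting temperature shift of at least 10% of the positive control shift, at one fixed dose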
XBP1 UPR activ: activators of adaptive arm of unfolded protein response (XBP1); CHO-XBP1 luciferase reporter, IRE1-XBP1 UPR activation, luminescence; percent of tunicamycin response, DMSO as zero; activation, % at 20 µM; 330,000 tested, 0.33% active; AID 463104;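 active = versus positive control, 20 µM dose yields 30% or more activation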;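 also: 100% = tunicamycin at 10 µg/mL and 0% = DMSO only wells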
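Material: CHO-XBP1 cells stably carrying IRE1-XBP1-driven luciferase reporter / Amount: 1000 cells per well / Compound: 20 µM, 1% DMSO / Times: 6 h treatment, 37 °C / Detection: luciferase luminescence / Measure: % activation of reporter signal versus tunicamycin and DMSO controls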
CHOP inhibitor: CHOP inhibition in unfolded protein response | CHO-K1 CHOP-promoter luciferase, tunicamycin-induced, 15-18 h | inhibition, % at 10 µM | 220,000 tested, 3.8% active;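 active = compounds that reduced the stress-induced luciferase reporter signal by more than about 70% of percent inhibition, limit read from the data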;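 also: 0% = tunicamycin plus vehicle and 100% = wells without tunicamycin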
CHOP UPR activ: activators of apoptotic arm of unfolded protein response (CHOP) | CHO-CHOP luciferase reporter, UPR activation, luminescence; percent of tunicamycin response over DMSO baseline | activation, % at 10 µM | 330,000 tested, 0.34% active | AID 449763;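 active = at 10 µM dose, activation of 40% or more, normalized to positive control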;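 also: 100% = tunicamycin at 10 µg/mL and 0% = DMSO alone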
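Material: CHO-CHOP cells, stable luciferase reporter of PERK-eIF2a-CHOP signalling; quantity: 500 reporter cells seeded per well; buffer or medium: F12 medium containing 10% fetal bovine serum; compound: one dose, 10 µM in 0.5% DMSO; incubation: 6 h compound treatment, 37 °C; measured by: Steady-Glo luciferase luminescence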
MPTP inh: blocks calcium-induced mitochondrial swelling; isolated mouse mitochondria, Ca2+ swelling absorbance, 30 min; inhibition, % at 10 µM; 360,000 tested, 1.4% active; AID 602449;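 active = inhibition of 50% or more, scaled per plate between neutral and stimulator controls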;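 also: 0% = DMSO wells given calcium and 100% = 1 mM EGTA wells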
aDG glyco up: alpha-DG glycosylation activation. AID 624168. 360,000 tested, 0.22% active. activation, % at 10 µM. Pro5-aDG cells, alpha-DG glycosylation AlphaScreen (IIH6); 0% Pro5, 100% B10-LARGE cell signal;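 active = activation of at least 8% versus controls, or a plate z-score of at least 8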;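 also: Pro5 are CHO cells carrying HIG-tagged alpha-DG that lacks glycosylation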
The depositor's hits bear a star; / = not tested or not shown.

SMILES	NR3A LBD binder	XBP1 UPR activ	CHOP inhibitor	CHOP UPR activ	MPTP inh	aDG glyco up
CC(C)Sc1ncnc2c1oc1ccccc12	0.3	7.4	74.5*	11.0	2.9	0.0
CN(c1ccccc1)c1ccc(/C=C(\CCC(=O)O)c2nc3ccccc3s2)cc1[N+](=O)[O-]	1.1	-1.1	99.8*	-2.0	13.3	-0.2
O=c1[nH]c2ccccc2n1CCCSc1cnc2ccccc2n1	-0.4	1.0	77.8*	-2.1	-5.5	0.4
CCOc1ccc2nc(NC(=S)NCc3ccccc3)sc2c1	18.6*	2.4	-39.2	2.1	9.7	0.9
CCOc1ccc(N2C(=O)CC(N3CCC(NC(=O)Nc4ccccc4)CC3)C2=O)cc1 (centres undefined)	13.6*	-1.4	34.2	-0.4	0.2	0.1
O=C1C=C(OCCF)CC(c2ccc(Br)cc2)O1 (centres undefined)	/	/	/	/	1.4	-0.1
COc1ccccc1N1CCN(C(CNS(=O)(=O)c2ccc(C)cc2)c2cccnc2)CC1 (centres undefined)	15.8*	-0.4	19.6	-1.6	2.1	0.0
C=CCn1c(SCc2c(C)noc2C)nc2sc3c(c2c1=O)CCCCC3	1.2	-0.6	57.7	-1.4	14.6	0.1
O=C(CCS(=O)(=O)c1ccccc1)Nc1ccc(-c2nc3ccccc3s2)c(O)c1	14.9*	-1.6	-5.7	7.7	8.2	0.0
O=S(=O)(Nc1ccc(-n2cccc2)cc1)c1ccc(Cl)c(Cl)c1	34.7*	-0.8	-11.1	1.1	37.5	-0.1
Cc1ccc(S(=O)(=O)NCCC(=O)NCc2ccccn2)cc1	2.6	1.6	/	0.0	-0.5	0.3
COc1cc(/C=N/NC(=O)c2cc(-c3cccn3C)n[nH]2)cc(OC)c1OC	-27.4	6.3	-1.2	0.9	1.3	-0.1
COc1cc(/C=C2/SC(=Nc3ccc(O)cc3)NC2=O)ccc1O	27.0*	14.5	35.2	0.6	2.9	-0.2
O=C(CSc1nc2ccccc2c(=O)n1-c1ccccc1)c1c[nH]c2ccccc12	18.2*	0.3	76.1*	-2.9	28.7	0.1
N#Cc1c(NC(=O)c2ccccc2)sc2c1CCC2	3.5	2.4	24.1	4.8	0.0	-0.2
CC(=O)N1CC(C(=O)Nc2ccc3c(c2)OCO3)Oc2ccccc21 (centres undefined)	-2.4	3.2	/	0.9	0.5	-0.4
COc1cc(-c2cc(NC=O)c3ncc(-c4cccc(C(=O)N(C)C)c4)n3c2)cc(OC)c1OC	/	/	/	/	-0.7	0.0
COc1ccc(C(=O)Nc2cccc(/C=C(\CCC(=O)O)c3nc4ccccc4s3)c2)cc1	-6.2	-0.7	83.4*	1.0	4.4	-0.3
CC(C)COc1ccc(C(=O)Nc2ccc([N+](=O)[O-])cc2)cc1	-4.1	2.0	60.9	2.0	-1.7	0.1
Cc1ccccc1OCC(=O)Nc1ccccc1N1CCCCC1	1.9	1.0	88.8*	3.2	6.9	0.1
NC(=O)COC(=O)c1ccc2noc(-c3ccccc3)c2c1	3.2	-6.1	/	4.0	0.5	0.0
COc1cccc(-n2c(SCC(N)=O)nc3c([nH]c4ccccc43)c2=O)c1	1.4	2.5	-20.3	0.0	-0.5	-0.1
O=C(Nc1nc2ccccc2s1)C1CCCN1S(=O)(=O)c1ccc(Cl)cc1 (centres undefined)	-10.7	4.7	92.1*	-3.8	5.8	-0.1
CCCCCCCCCC(=O)N/N=C/c1ccc(C)s1	-5.3	-1.0	94.5*	-1.8	16.6	0.2
CCOC(=O)CNC(=O)Cn1c(C)cc2ccccc2c1=O	-1.3	0.7	10.7	-0.2	-0.9	0.0
SMILES	NR3A LBD binder	XBP1 UPR activ	CHOP inhibitor	CHOP UPR activ	MPTP inh	aDG glyco up
C[C@@H](C(=O)OCn1nnc2ccccc2c1=O)N1C(=O)C2CCCCC2C1=O (some centres undefined)	0.2	2.7	-6.0	0.6	-0.4	-0.1
O=C(Nc1ccc2sccc2c1)c1ccc(Cl)s1	23.4*	3.6	-45.7	3.6	0.6	0.2
Cc1cc(C)nc(Nc2n[nH]c(-c3ccc(C(C)(C)C)cc3)n2)n1	-6.1	3.2	77.1*	7.1	-0.8	-0.2
CCC1CCCCN1CCCNC(=O)c1ccc2c(c1)N(Cc1ccc(F)cc1)C(=O)c1ccccc1S2=O (centres undefined)	-3.1	-0.6	/	4.5	0.3	1.3
COc1ccc(-c2csc3ncnc(N4CCN(c5cccc(Cl)c5)CC4)c23)cc1	17.6*	-1.5	/	0.4	0.9	0.2
Fc1ccccc1NC(=S)NCc1ccc(Cl)cc1	-0.7	-2.4	/	0.3	20.8	0.1
Cc1ccc2c(c1)c1c(n2CC(O)Cn2nc(C)c(Br)c2C)C(=O)CCC1 (centres undefined)	-0.4	-8.9	71.7*	-1.0	26.3	0.1
CN1C(=O)N(C)C2(c3ccccc3)Nn3c(s/c(=C/c4ccccc4F)c3=O)=NC12c1ccccc1 (centres undefined)	/	-1.0	71.5*	3.9	/	/
Cc1ccc(Cn2ccc(-c3cnc(-c4ccccc4)s3)n2)cc1	-11.2	-1.5	86.9*	7.5	1.9	-0.1
COc1ccc(-c2nsc3c(N4CCCCC4C)ncnc23)cc1 (centres undefined)	-2.3	-11.4	92.7*	-8.9	-0.1	0.2
CCOC(=O)c1cc(CC)sc1NC(=O)Cc1ccccc1	-1.1	-1.1	85.3*	0.7	0.7	0.0
Oc1cc2c(cc1C(c1ccc(Cl)c(Cl)c1)N1CCCC1)OCO2 (centres undefined)	39.5*	-3.3	-49.9	1.5	0.0	0.4
c1ccc2c(-c3nc(C4CCCCC4)no3)cc(-c3ccncc3)nc2c1	15.2*	-0.7	33.4	0.0	6.0	-0.2
O=S(=O)(Nc1ccc(O)c(Sc2nc3ccccc3s2)c1)c1cccc2ccccc12	15.2*	-1.6	55.0	-1.2	34.3	0.0
CC(C)Cc1ccccc1O	/	1.0	/	0.6	/	/
COc1ccc(C(=O)Nc2ccc3[nH]ccc3c2)cc1	30.7*	-6.4	/	-3.9	1.3	0.0
O=C(Nc1nnc(Cc2ccc([N+](=O)[O-])cc2)s1)Nc1ccccc1F	-6.3	2.5	74.5*	-1.1	10.0	1.2
COc1ccccc1CC(=O)Nc1ccc(S(=O)(=O)N2CC(C)CC(C)C2)cc1 (centres undefined)	-6.3	2.1	/	-1.2	0.8	0.0
Cc1c(Cl)c([N+](=O)[O-])nn1CCCC(=O)N1CCN(c2ccccc2)CC1	-3.1	-2.7	42.5	0.3	0.4	0.0
